In brackets after ≈: the same amount, converted by molar mass.
Key:
[1] = Oral bioavailability in Sprague-Dawley rat at 5 mg/kg; format: ADME, organism-based; settings: in vivo
Method in brief: (§1)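 Male Sprague-Dawley-derived rats (n = 3) dosed iv or by oral gavage with 5 mg/mL solutions in 5% dextrose containing 20% ethanol, 30% propylene glycol and methanesulfonic acid equivalents. Plasma was sampled at 10 time points over 8 h, extracted into ethyl acetate/hexane and analysed by reversed-phase HPLC with internal standard. AUC in µg·h/mL.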

Cytochrome P450 2C19 = Cytochrome P450 2C19 (Homo sapiens, UniProt P33261); assay: Inhibition of CYP2C19 assessed as S-mephenytion hydroxylation; format: ADME
Sequence of Cytochrome P450 2C19 (P33261 whole entry): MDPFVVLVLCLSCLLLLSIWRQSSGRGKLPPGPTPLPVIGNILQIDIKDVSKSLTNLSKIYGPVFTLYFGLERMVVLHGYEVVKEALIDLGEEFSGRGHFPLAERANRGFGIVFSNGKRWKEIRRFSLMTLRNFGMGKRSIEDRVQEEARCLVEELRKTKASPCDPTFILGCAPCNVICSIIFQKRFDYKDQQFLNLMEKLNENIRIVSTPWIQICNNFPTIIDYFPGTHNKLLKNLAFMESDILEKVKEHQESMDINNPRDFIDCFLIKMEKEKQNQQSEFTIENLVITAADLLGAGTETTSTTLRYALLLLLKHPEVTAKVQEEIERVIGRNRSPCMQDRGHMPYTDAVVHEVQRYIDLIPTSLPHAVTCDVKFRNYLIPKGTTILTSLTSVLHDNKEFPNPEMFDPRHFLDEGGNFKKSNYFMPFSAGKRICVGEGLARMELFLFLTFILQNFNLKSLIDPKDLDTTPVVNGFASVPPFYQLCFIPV
Method in brief: (§2)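 CYP inhibition in vitro, with probe reactions of phenacetin O-deethylation (CYP1A2), tolbutamide hydroxylation (CYP2C9), S-mephenytoin hydroxylation (CYP2C19) and dextromethorphan O-demethylation (CYP2D6). Reported as IC50 in µM.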

Cathepsin D = Cathepsin D (Homo sapiens, UniProt P07339); assay: Inhibition of cathepsin D
Sequence of Cathepsin D (P07339 65-162 limits assumed): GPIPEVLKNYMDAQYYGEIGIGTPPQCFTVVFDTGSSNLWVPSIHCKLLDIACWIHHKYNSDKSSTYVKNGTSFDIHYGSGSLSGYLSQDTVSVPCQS
Sequence of Cathepsin D (P07339 169-412 limits assumed): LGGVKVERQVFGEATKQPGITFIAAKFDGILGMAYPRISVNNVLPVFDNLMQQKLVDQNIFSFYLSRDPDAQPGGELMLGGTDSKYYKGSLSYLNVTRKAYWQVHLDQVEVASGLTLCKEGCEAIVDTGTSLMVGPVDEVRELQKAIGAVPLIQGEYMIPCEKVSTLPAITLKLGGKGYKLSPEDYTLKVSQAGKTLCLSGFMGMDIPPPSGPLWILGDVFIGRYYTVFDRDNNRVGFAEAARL

[2] = Protein binding in human plasma by equilibrium dialysis; format: ADME, cell-free; settings: read-out: PB (converted)
Method in brief: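 Percentage bound in human plasma, determined by equilibrium dialysis.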

Rattus norvegicus = assay: Toxicity in Gunn rat assessed as unconjugated-bilirubin level at 125 mg/kg coadministered with ritonavir measured on day 1; format: organism-based; parameters: dose 125 mg/kg; settings: in vivo
Method in brief: (§3)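 Gunn rats (n = 8-10 per arm) dosed orally with compound in 5% ethanol/95% propylene glycol with p-toluenesulfonic acid, together with 50 mg/kg RTV. Plasma was sampled 4 h after the first and second doses. Drug was measured by HPLC and bilirubin […]. Change in bilirubin (mg/dL) reported as mean with SD.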

[3] = tested on: Human immunodeficiency virus 1; assay: Antiviral activity against HIV1 bearing protease gene with B26 mutation infected in human MT4 cells after 5 days by MTT assay; format: functional, organism-based; settings: Human immunodeficiency virus 1, MT4, 120 h
[4] = Cmax in dog at 5 mg/kg, po coadministered with 2.5 mg/kg ritonavir; format: ADME, organism-based, Canis lupus familiaris; parameters: dose 5 mg/kg, route oral; settings: in vivo
Method in brief: (§4)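 Male and female beagle dogs (n = 3) given oral gavage doses formulated as 5 mg/mL solutions in 5% dextrose with 20% ethanol, 30% propylene glycol and methanesulfonic acid, alone or with RTV (2.5 or 5 mg/kg). Plasma was taken at 12 time points over 12 h, extracted with ethyl acetate/hexane and analysed by reversed-phase HPLC with internal standard. AUC in µg·h/mL; Cmax and C12h in µg/mL.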

[5] = Cmax in dog at 5 mg/kg, po; format: ADME, organism-based, Canis lupus familiaris; parameters: dose 5 mg/kg, route oral; settings: in vivo; method in brief: as §4
[6] = Concentration of drug after 12 hrs in dog at 5 mg/kg, po coadministered with 5 mg/kg ritonavir; format: ADME, organism-based, Canis lupus familiaris; settings: in vivo, read-out: Drug uptake; method in brief: as §4
[7] = Clearance in Sprague-Dawley rat at 5 mg/kg, iv; format: ADME, organism-based; parameters: dose 5 mg/kg, route intravenous; settings: in vivo; method in brief: as §1
Renin = target: T1, Renin (Homo sapiens, UniProt P00797); assay: Inhibition of renin
T1 sequence (P00797 whole entry): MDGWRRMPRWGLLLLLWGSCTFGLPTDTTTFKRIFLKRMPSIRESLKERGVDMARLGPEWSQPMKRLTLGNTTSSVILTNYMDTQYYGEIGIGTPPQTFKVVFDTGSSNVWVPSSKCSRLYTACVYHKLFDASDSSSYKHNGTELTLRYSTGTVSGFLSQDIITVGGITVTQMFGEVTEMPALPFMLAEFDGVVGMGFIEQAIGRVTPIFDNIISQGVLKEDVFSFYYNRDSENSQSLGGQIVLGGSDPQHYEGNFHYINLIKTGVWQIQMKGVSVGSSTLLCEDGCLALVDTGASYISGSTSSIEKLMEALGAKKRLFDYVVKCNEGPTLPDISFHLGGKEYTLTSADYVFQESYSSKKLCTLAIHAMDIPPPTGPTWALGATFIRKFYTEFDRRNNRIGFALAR

[8] = Solubility at pH 7.4; format: physicochemical; settings: buffer
Method in brief: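 Solubility measured in µg/mL at pH 7.4 and 25 °C.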

[9] = AUC in dog at 5 mg/kg, po coadministered with 2.5 mg/kg ritonavir; format: ADME, organism-based, Canis lupus familiaris; settings: plasma; method in brief: as §4
[10] = Half life in Sprague-Dawley rat at 5 mg/kg, iv; format: ADME, organism-based; parameters: dose 5 mg/kg, route intravenous; settings: in vivo; method in brief: as §1
[11] = tested on: Human immunodeficiency virus 1; assay: Antiviral activity against HIV1 bearing protease gene with P25 mutation infected in human MT4 cells after 5 days by MTT assay; format: functional, organism-based; settings: Human immunodeficiency virus 1, MT4, 120 h
Cytochrome P450 2C9 = Cytochrome P450 2C9 (Homo sapiens, UniProt P11712); assay: Inhibition of CYP2C9 assessed as Tolbutamide hydroxylation; format: ADME; method in brief: as §2
Sequence of Cytochrome P450 2C9 (P11712 whole entry): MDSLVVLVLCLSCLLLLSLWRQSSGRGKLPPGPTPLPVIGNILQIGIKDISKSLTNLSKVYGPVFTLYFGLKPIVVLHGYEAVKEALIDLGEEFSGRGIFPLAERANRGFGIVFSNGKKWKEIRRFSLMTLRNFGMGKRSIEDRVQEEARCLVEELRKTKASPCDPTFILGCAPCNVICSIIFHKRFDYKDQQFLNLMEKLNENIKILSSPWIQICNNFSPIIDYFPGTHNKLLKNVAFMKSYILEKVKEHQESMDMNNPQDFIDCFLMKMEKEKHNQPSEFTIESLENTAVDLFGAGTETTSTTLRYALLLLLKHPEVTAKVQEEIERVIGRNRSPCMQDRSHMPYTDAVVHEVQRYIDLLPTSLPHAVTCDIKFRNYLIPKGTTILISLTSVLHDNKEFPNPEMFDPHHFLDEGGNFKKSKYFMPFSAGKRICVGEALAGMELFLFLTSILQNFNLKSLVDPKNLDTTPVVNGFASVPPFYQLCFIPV

[12] = AUC in dog at 5 mg/kg, po; format: ADME, organism-based, Canis lupus familiaris; parameters: dose 5 mg/kg, route oral; settings: plasma; method in brief: as §4
[13] = tested on: Human immunodeficiency virus 1; assay: Antiviral activity against HIV1 bearing protease gene with A17 mutation infected in human MT4 cells after 5 days by MTT assay; format: functional, organism-based; settings: Human immunodeficiency virus 1, MT4, 120 h
Method in brief: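 HIV-1 A17 mutant clone carrying protease mutations L10F, V32I, M46I, I47V, Q58E and I84V, generated by in vitro serial passage under LPV/RTV. EC50 was determined in MT-4 cells. Wild-type reference strain was HIV-1 pNL4-3.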

Cytochrome P450 2D6 = Cytochrome P450 2D6 (Homo sapiens, UniProt P10635); assay: Inhibition of CYP2D6 assessed as dextromethorphan O-demethylation; format: ADME; method in brief: as §2
Sequence of Cytochrome P450 2D6 (P10635 whole entry): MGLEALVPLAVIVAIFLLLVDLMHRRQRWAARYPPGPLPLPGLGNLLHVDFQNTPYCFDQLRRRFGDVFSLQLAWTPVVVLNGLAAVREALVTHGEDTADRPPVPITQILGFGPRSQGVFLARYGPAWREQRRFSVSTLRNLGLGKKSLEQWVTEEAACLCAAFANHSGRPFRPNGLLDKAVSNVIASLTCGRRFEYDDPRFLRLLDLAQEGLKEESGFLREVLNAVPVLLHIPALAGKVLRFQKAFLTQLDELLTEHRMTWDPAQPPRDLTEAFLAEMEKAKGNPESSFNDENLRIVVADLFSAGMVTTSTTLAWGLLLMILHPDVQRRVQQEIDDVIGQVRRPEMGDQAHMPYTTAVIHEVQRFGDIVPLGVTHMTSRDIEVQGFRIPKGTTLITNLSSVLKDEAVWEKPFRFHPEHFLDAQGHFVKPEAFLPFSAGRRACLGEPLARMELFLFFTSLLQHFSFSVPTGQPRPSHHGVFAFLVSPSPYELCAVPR

[14] = tested on: Human immunodeficiency virus 1; assay: Antiviral activity against wild-type HIV1 pNL4-3 infected in human MT4 cells after 5 days by MTT assay; format: functional, organism-based; settings: Human immunodeficiency virus 1, MT4, 120 h
[15] = tested on: Human immunodeficiency virus 1; assay: Antiviral activity against wild-type HIV1 pNL4-3 infected in human MT4 cells after 5 days by MTT assay in presence of 50% human serum; format: functional, organism-based; settings: Human immunodeficiency virus 1, MT4, 120 h
Serum = assay: Drug level in Gunn rat serum at 125 mg/kg coadministered with ritonavir measured on day 1; format: ADME, organism-based; parameters: dose 125 mg/kg; settings: in vivo; method in brief: as §3
[16] = Concentration of drug after 12 hrs in dog at 5 mg/kg, po coadministered with 2.5 mg/kg ritonavir; format: ADME, organism-based, Canis lupus familiaris; settings: in vivo, read-out: Drug uptake; method in brief: as §4
[17] = Cmax in dog at 5 mg/kg, po coadministered with 5 mg/kg ritonavir; format: ADME, organism-based, Canis lupus familiaris; parameters: dose 5 mg/kg, route oral; settings: in vivo; method in brief: as §4
Cytochrome P450 1A2 = target: T2, Cytochrome P450 1A2 (Homo sapiens, UniProt P05177); assay: Inhibition of CYP1A2 assessed as phenacetin O-deethylation; format: ADME; method in brief: as §2
T2 sequence (P05177 whole entry): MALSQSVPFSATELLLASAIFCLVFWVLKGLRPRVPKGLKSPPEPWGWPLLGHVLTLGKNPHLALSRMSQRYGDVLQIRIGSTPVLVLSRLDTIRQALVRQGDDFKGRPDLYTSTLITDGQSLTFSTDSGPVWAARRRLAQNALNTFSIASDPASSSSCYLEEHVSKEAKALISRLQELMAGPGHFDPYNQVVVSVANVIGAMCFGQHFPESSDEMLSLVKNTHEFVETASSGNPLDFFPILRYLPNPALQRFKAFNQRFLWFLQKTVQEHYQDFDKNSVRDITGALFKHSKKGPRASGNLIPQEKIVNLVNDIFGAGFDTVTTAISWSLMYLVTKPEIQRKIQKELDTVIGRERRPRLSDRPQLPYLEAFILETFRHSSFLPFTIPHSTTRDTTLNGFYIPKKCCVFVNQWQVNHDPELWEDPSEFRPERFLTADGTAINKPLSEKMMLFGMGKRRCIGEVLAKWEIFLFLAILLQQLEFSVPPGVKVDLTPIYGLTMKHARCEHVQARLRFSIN

[18] = Inhibition of human pepsin
[19] = AUC in Sprague-Dawley rat at 5 mg/kg, po; format: ADME, organism-based; parameters: dose 5 mg/kg, route oral; settings: plasma; method in brief: as §1
[20] = AUC in Sprague-Dawley rat at 5 mg/kg, po in presence of ritonavir; format: ADME, organism-based; parameters: dose 5 mg/kg, route oral; settings: plasma; method in brief: as §1
[21] = AUC in dog at 5 mg/kg, po coadministered with 5 mg/kg ritonavir; format: ADME, organism-based, Canis lupus familiaris; settings: plasma; method in brief: as §4
Cytochrome P450 3A4 = Cytochrome P450 3A4 (Homo sapiens, UniProt P08684); assay: Inhibition of CYP3A4 assessed as midazolam 1'- hydroxylation; format: ADME
Sequence of Cytochrome P450 3A4 (P08684 whole entry): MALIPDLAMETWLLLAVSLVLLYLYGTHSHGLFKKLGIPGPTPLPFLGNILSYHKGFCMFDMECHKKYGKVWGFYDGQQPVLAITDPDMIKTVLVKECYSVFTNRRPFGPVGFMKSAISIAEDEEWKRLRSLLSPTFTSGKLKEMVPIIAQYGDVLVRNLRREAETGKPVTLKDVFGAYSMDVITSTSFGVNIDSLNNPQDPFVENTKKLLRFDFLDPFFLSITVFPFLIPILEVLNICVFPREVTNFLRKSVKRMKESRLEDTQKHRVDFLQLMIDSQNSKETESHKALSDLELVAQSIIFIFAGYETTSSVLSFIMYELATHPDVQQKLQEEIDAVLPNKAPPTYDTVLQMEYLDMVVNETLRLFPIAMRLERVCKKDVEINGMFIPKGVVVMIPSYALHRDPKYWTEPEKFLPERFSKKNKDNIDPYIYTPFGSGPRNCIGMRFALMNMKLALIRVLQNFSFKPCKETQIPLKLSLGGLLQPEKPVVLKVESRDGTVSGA
Method in brief: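 CYP3A4 inhibition was measured as midazolam 1′-hydroxylation and expressed as Ki in nM.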

[22] = AUC in dog at 2.5 mg/kg; format: ADME, organism-based, Canis lupus familiaris; parameters: dose 2.5 mg/kg; settings: plasma; method in brief: as §4

**Q.** For `COC(=O)N[C@H](C(=O)N[C@H](Cc1ccc(-c2ccccn2)cc1)C[C@H](O)[C@H](Cc1ccccc1)NC(=O)[C@@H](N1CCN(Cc2cccc(C(C)(C)O)n2)C1=O)C(C)(C)C)C(C)(C)C`, which bioavailability [1] is on record?
**A.** 4.9%

**Q.** What about the IC50 (Cytochrome P450 2C19) of the same molecule?
**A.** > 5000 nM

**Q.** What about the Ki (Cathepsin D) of the same molecule?
**A.** 540 nM

**Q.** What about the fraction unbound [2] of the same molecule?
**A.** 0.018

**Q.** What about the Activity (Rattus norvegicus) of the same molecule?
**A.** 0.125 mg/dL

**Q.** What about the EC50 [3] of the same molecule?
**A.** 25 nM

**Q.** What about the Cmax [4] of the same molecule?
**A.** 2220 ng/mL

**Q.** And the Cmax [5]?
**A.** 40 ng/mL

**Q.** And the concentration at 12 h [6]?
**A.** 58 ng/mL

**Q.** And the clearance [7]?
**A.** 22.5 mL/min/kg

**Q.** What about the Ki (Renin) of the same molecule?
**A.** > 20000 nM

**Q.** And the solubility [8]?
**A.** 11.3 µg/mL (≈ 13.1 µM)

**Q.** And the AUC [9]?
**A.** 6720 ng·h/mL

**Q.** What about the half-life [10] of the same molecule?
**A.** 30 min

**Q.** What about the EC50 [11] of the same molecule?
**A.** 45 nM

**Q.** What about the IC50 (Cytochrome P450 2C9) of the same molecule?
**A.** > 5000 nM

**Q.** What about the AUC [12] of the same molecule?
**A.** 20 ng·h/mL

**Q.** And the EC50 [13]?
**A.** 10 nM

**Q.** What about the IC50 (Cytochrome P450 2D6) of the same molecule?
**A.** > 5000 nM

**Q.** What about the EC50 [14] of the same molecule?
**A.** 3 nM

**Q.** What about the EC50 [15] of the same molecule?
**A.** 19 nM

**Q.** What about the Drug uptake (Serum) of the same molecule?
**A.** 9.37 µg/mL

**Q.** What about the concentration at 12 h [16] of the same molecule?
**A.** 13 ng/mL

**Q.** What about the Cmax [17] of the same molecule?
**A.** 2560 ng/mL

**Q.** And the IC50 (Cytochrome P450 1A2)?
**A.** > 5000 nM

**Q.** And the Ki [18]?
**A.** 200000 nM

**Q.** And the AUC [19]?
**A.** 180 ng·h/mL

**Q.** What about the AUC [20] of the same molecule?
**A.** 12900 ng·h/mL

**Q.** What about the AUC [21] of the same molecule?
**A.** 10600 ng·h/mL

**Q.** And the Ki (Cytochrome P450 3A4)?
**A.** 66 nM

**Q.** For `CC(C)c1nc(CN(C)C(=O)N[C@H](C(=O)N[C@@H](Cc2ccccc2)C[C@H](O)[C@H](Cc2ccccc2)NC(=O)OCc2cncs2)C(C)C)cs1` [RITONAVIR], which AUC [22] is on record?
**A.** 1560 ng·h/mL

**Q.** And the AUC [12]?
**A.** 8800 ng·h/mL
